High-throughput results: PubChem, several laboratories
Arbovirus anti = blocks arbovirus infection; arbovirus infection cell-based antiviral screen; inhibition, % at 10 µM; 200,000 tested, 0.37% active; AID 1251; in the data active = inhibition above about 30%
Rad51 HR inh = blocks human Rad51 in homologous recombination. inhibition, % at 10 µM. hRad51 DNA strand exchange, fluorescence dequenching. Q06609. 200,000 tested, 0.085% active. AID 1385;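 active = inhibition above 40% at the single screening dose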
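System: hRad51 filaments on single-stranded DNA; reagent: Fluorescein- and BHQ1-tagged 47-mer duplex; compound dosing: one concentration, 10 µM final; timing: filaments 15 min 37 °C, then compound 30 min; measured by: fluorescein emission 520 nm, excitation 485 nm; benchmarks: per-plate controls and blanks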
PKD1 inh = PKD1 (human) kinase inhibition. Q15139. PKD1 kinase fluorescence polarization assay. inhibition, % (no concentration beside the values). 200,000 tested, 0.056% active. AID 797
Wee1 stabilizer = inhibitors of human Wee1 degradation. AID 1321. HeLa Luc-Wee1K328M stability, luciferase luminescence; 100% = proteasome inhibitor MG132 effect. reporter increase, % at 5 µM. P30291. 220,000 tested, 1.2% active;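 active = activation above the mean of all tested compounds plus 3 SD, set per screening run, cut at about 8.8% in these data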;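 also: cells exposed to compound for 20 h before luminescence read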
Target sequence (P30291 whole entry K328M): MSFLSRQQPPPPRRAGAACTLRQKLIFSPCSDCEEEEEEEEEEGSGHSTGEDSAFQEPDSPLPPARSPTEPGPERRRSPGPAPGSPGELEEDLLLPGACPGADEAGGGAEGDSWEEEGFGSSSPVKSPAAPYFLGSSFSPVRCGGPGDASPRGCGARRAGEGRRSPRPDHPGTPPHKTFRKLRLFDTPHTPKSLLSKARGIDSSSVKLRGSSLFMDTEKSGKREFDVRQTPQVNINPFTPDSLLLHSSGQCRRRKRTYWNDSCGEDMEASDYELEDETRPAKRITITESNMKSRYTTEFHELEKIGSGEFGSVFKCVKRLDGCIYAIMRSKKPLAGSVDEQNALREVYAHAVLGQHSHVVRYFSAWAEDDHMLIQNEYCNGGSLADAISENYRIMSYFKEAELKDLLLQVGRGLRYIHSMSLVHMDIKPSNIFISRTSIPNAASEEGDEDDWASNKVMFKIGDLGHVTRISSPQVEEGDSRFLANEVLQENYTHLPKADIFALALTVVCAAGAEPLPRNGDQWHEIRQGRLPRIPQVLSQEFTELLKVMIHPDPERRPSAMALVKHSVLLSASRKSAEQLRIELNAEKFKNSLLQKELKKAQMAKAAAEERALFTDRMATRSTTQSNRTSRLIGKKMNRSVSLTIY
Lmaj promast = reduces viability of Leishmania major promastigotes. inhibition, % at 10 µM. AID 1063. 200,000 tested, 9% active. resazurin fluorescence viability;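 also: promastigotes grown with compound for 44 hours at 28 °C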
CHOP inh = CHOP inhibition in unfolded protein response | CHO-K1 CHOP-promoter luciferase, tunicamycin-induced, 15-18 h | inhibition, % at 10 µM | 220,000 tested, 3.8% active;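 active = compounds that reduced the stress-induced luciferase reporter signal by more than about 70% of percent inhibition, limit read from the data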
Hits are given with their value; – = inactive; · = no result given. Compounds with a hit are over-represented: about 12% of the library has one in this group of screens. Rule as the data show it, unless noted: active = inhibition above about 50%; inactive = the rest.

SMILES	Arbovirus anti	Rad51 HR inh	PKD1 inh	Wee1 stabilizer	Lmaj promast	CHOP inh
c1ccc(CN(Cc2cccs2)C(c2cccs2)c2nnnn2C2CCCC2)cc1 (stereo unspecified)	–	–	–	–	89	–
O=C(c1cccs1)N1CCN(C2CCN(Cc3ccccc3)CC2)CC1	–	–	–	–	91	–
Cc1cccc(-n2c3nc(=O)[nH]c(=O)c-3cc3c(C)nn(-c4ccccc4)c32)c1C	–	–	–	–	–	–
O=C(CN1CCN(c2ccccc2)CC1)Nc1cccc(C(F)(F)F)c1	–	–	–	–	–	79
COCc1c(C(=O)OC)nnn1-c1ccc(C(F)(F)F)cc1[N+](=O)[O-]	–	·	–	–	–	–
OCC1(CCc2ccccc2)CCN(Cc2cccn2-c2cccnc2)CC1	–	–	–	–	61	–
Cc1c(C(=O)NC(C)C)c(-c2ccccc2)nn1-c1ccccc1	–	–	–	–	–	–
C=CCn1c(SCc2csc(-c3ccc(C)cc3)n2)nnc1-c1ccccc1OC	–	–	–	–	99.6	–
C/C(CC(=O)Nc1cccnc1)=N\NC(=O)C(=O)Nc1cccc(C)c1	–	·	–	–	–	–
Cn1c(-c2ccc3c(c2)OCO3)cnc1NCc1ccccc1	–	–	–	–	63	–
COc1ccc(N(C(=O)c2ccccc2C)S(=O)(=O)c2cccs2)cc1	–	–	–	–	94	–
O=C(NC(Nc1nc2ccc([N+](=O)[O-])cc2s1)(C(F)(F)F)C(F)(F)F)c1cccnc1	–	–	–	–	–	90
CCN(CC)CCCOc1ccc(Cl)c(Cl)c1	–	–	–	–	83.4	–
CCn1cc(C(=O)NC(=S)Nc2sc3c(c2C(=O)OC)CCCCCC3)cn1	–	–	–	–	–	78
COc1ccccc1-c1ccc(SCc2ccccc2)nn1	–	–	–	–	–	–
Cc1ncoc1C(=O)N1CCCC(C(=O)c2ccc(-c3ccccc3)cc2)C1 (stereo unspecified)	–	–	–	–	–	–
Cc1ncc(S(=O)(=O)C(C)(C)C)c(N)n1	·	–	·	–	·	–
Cc1nc2ccc([N+](=O)[O-])cc2nc1C	–	–	–	–	–	–
COc1ccc2nc(C)cc(SCC(=O)N/N=C/c3ccc(O)c(O)c3)c2c1	–	–	–	–	–	–
CC(C)(C)CC(C)(C)NC(=S)N1CCN(Cc2ccc3c(c2)OCO3)CC1	–	–	–	–	82.0	–
C(=C\c1ccccc1)/CN1CCN(C(c2ccccc2)c2ccccc2)CC1	–	–	–	–	–	–
CCn1c(SCC(=O)N2CCOCC2)nc2sc3c(c2c1=O)CCCC3	–	–	–	–	–	–
c1ccc(CN2CCN(c3nc(NCc4ccco4)c4ccccc4n3)CC2)cc1	–	·	–	–	100	–
O=S(=O)(c1ccccc1)c1cnn(-c2ccccc2)c1-c1ccc(Cl)cc1	–	–	–	–	55	–
O=C1CCc2ccccc2N1	·	–	·	–	·	–
SMILES	Arbovirus anti	Rad51 HR inh	PKD1 inh	Wee1 stabilizer	Lmaj promast	CHOP inh
COc1ccc(-c2cc(C(F)(F)F)n3nc(C(=O)Nc4cc(C)on4)cc3n2)cc1OC	–	·	–	–	–	–
CC(=O)Nc1ccc(NC(=O)CN(c2cccc([N+](=O)[O-])c2)S(C)(=O)=O)cc1	–	–	–	–	–	–
CN1CCc2c(sc3c2C(=O)NC(c2cn(Cc4ccccc4)c4ccccc24)N3)C1 (stereo unspecified)	–	–	–	–	100	79
CCOC(=O)Cn1nc(C)c(NC(=O)COc2ccccc2[N+](=O)[O-])c1C	–	–	–	–	–	–
O=C(CCNC(=O)Cn1ccc2ccccc2c1=O)NCC1CCCC1c1ccccc1 (stereo unspecified)	–	–	–	–	–	–
CCN(CC)C(=O)C(=O)Nc1ccc(F)c(Cl)c1	–	–	–	–	–	–
Cc1ccccc1NC(=O)c1ccc2c(c1)C(=O)N(CCC(C)C)C2=O	–	–	–	–	–	79
COc1ccc(-c2csc(NC(=O)CSc3nc(C)cs3)n2)cc1	–	–	–	–	–	–
N=c1n(Cc2ccccc2)c2ccccc2n1CC(O)c1ccco1 (stereo unspecified)	–	–	–	–	89.3	–
COc1ccc(NC(=O)Cc2coc3cc(C)c(C(C)C)cc23)cc1S(=O)(=O)N1CCOCC1	–	–	–	–	–	–
CC(=O)Nc1ccc(C(=O)N/N=C/c2ccccc2OCc2ccccc2)cc1	–	–	–	–	–	–
O=C(NCC1CCN(c2ccc(S(=O)(=O)N3CCOCC3)cc2)CC1)c1cccc(Cl)c1	–	–	–	–	97.5	–
CN(Cc1ccccc1)c1nc(-c2cccc([N+](=O)[O-])c2)nc2ccccc12	–	–	–	10.7	91.8	–
O=C(NC1CC1)C1=NOC(CNc2ncc(C(F)(F)F)cc2Cl)C1 (stereo unspecified)	–	–	–	–	–	–
Cc1cccc(C)c1OCCCCCNCCO	–	–	–	–	89.2	–
Cc1ccccc1NC(=O)Cn1nnc(S(=O)(=O)c2ccc(C(C)(C)C)cc2)c1N	–	·	–	–	–	–
N/C(=N\OC(=O)c1ccccc1Cl)c1ccccc1	–	–	–	–	–	–
COC(=O)NCC(c1cccnc1)N1CCN(c2ccccc2F)CC1 (stereo unspecified)	–	–	–	–	56.4	–
Cc1cccc(-c2nnn(Cc3nnc(NC(=O)c4ccccc4)s3)n2)c1	–	88	–	–	–	–
CC1Cc2ccccc2N1c1nc(C2CC2)nc2c1nnn2Cc1ccccc1 (stereo unspecified)	–	–	–	–	–	–
N#CC1=C(N)Oc2c(ccc3ccccc23)C1c1ccsc1 (stereo unspecified)	–	·	–	–	–	–
O=C(c1ccc(Cl)cc1)C1CCCN(Cc2cnn(-c3ccccc3)c2)C1 (stereo unspecified)	–	·	–	–	84	–
Cn1ccnc1SCC(=O)Nc1nc2c(F)c(F)c(F)cc2s1	–	·	–	–	–	–
Cc1cc(NC(=O)CCCN2C(=O)/C(=C/c3cccs3)SC2=S)no1	–	–	–	–	–	76.3
O=C(Cn1cnc2cc([N+](=O)[O-])ccc2c1=O)NCCc1ccc(Cl)cc1	–	–	–	–	64.4	–
CCOC(=O)C1CCCN(Cc2ccc(OCC)cc2)C1 (stereo unspecified)	–	–	–	–	89.5	–
